This is an account of results in ChEMBL document CHEMBL4406897 (Bioorg Med Chem, 2019).

Series [1] deals with T1, Dihydrofolate reductase (Homo sapiens, UniProt P00374).
T1 sequence (P00374 whole entry): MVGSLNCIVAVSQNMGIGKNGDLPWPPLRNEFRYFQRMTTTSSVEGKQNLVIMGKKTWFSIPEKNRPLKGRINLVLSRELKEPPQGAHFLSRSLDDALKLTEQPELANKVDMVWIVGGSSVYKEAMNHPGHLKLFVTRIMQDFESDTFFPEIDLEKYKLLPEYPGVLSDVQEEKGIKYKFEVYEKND
The series can be described thus: Inhibition of human dihydrofolate reductase using dihydrofolate as substrate in presence of NADPH by UV-vis spectrophotometry analysis.

Series [2] relates to Plasmodium falciparum. The series can be described thus: Antimalarial activity against Plasmodium falciparum TM4/8.2 infected in human erythrocytes assessed as reduction in [3H]-hypoxanthine incorporation pretreated for 24 hrs followed by [3H]-hypoxanthine addition measured after 18 hrs by liquid scintillation counting method. The format is functional, organism-based.
Series [3] has as its system Plasmodium falciparum. The series can be described thus: Antimalarial activity against pyrimethamine-resistant Plasmodium falciparum V1/S expressing Dihydrofolate reductase N51I/C59R/S108N/I164L mutant infected in human erythrocytes assessed as reduction in [3H]-hypoxanthine incorporation pretreated for 18 hrs followed by [3H]-hypoxanthine addition measured after 24 hrs by liquid scintillation counting method. It counts as functional, organism-based. The method in brief: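 P. falciparum V1/S kept in continuous culture in human erythrocytes at 37 °C under 3% CO2. Growth inhibition was read as [3H]-hypoxanthine incorporation.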

For series [4], the system named is Vero. The series is described as follows: Cytotoxicity against African green monkey Vero cells by sulforhodamine B assay. The format is cell-based. The settings on record: Chlorocebus sabaeus.
Series [5] is described as follows: Competitive inhibition of Plasmodium falciparum dihydrofolate reductase N51I/C59R/S108N/I164L quadruple mutant expressed in Escherichia coli BL21(DE3)pLysS using dihydrofolate as substrate in presence of NADPH by UV-vis spectrophotometry analysis. The method in brief: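 Quadruple-mutant PfDHFR expressed from a pET plasmid in E. coli BL21(DE3)pLysS, induced with 0.4 mM IPTG at 20 °C for 20 h. Cells lysed by French press at 18,000 psi. Enzyme purified on methotrexate-Sepharose in 20 mM potassium phosphate pH 7.0 with 50 mM KCl, 10 mM DTT, 0.1 mM EDTA and 20% glycerol. Activity read spectrophotometrically at 25 °C. Ki measured in microplate format, assuming competitive inhibition.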

For series [6], the system named is dihydrofolate reductase. The series is described as follows: Selectivity ratio of Ki for human dihydrofolate reductase to Ki for Plasmodium falciparum dihydrofolate reductase N51I/C59R/S108N/I164L quadruple mutant. The format is toxicity. The conditions noted are these: read-out: Ratio Ki.
The nature of series [7]: Selectivity ratio of IC50 for African green monkey Vero cells to IC50 for Plasmodium falciparum V1/S infected in human erythrocytes. The settings on record: read-out: Ratio IC50. The format is toxicity, cell-based.
For series [8], the system named is Plasmodium falciparum. The series is described as follows: Ratio of compound IC50 to pyrimethamine IC50 for antimalarial activity against Plasmodium falciparum TM4/8.2 infected in human erythrocytes. It counts as functional.
For series [9], the system named is Plasmodium falciparum. The series can be described thus: Ratio of compound IC50 to pyrimethamine IC50 for antimalarial activity against Plasmodium falciparum V1/S infected in human erythrocytes. The format is functional.
Series [10] in a line: Selectivity ratio of IC50 for African green monkey Vero cells to IC50 for Plasmodium falciparum TM4/8.2 infected in human erythrocytes. The settings on record: read-out: Ratio IC50. The format is toxicity, cell-based.
Series [11] is described as follows: Competitive inhibition of wild type Plasmodium falciparum dihydrofolate reductase expressed in Escherichia coli BL21(DE3)pLysS using dihydrofolate as substrate in presence of NADPH by UV-vis spectrophotometry analysis. In outline:
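Wild-type PfDHFR expressed from pET plasmid after 0.4 mM IPTG induction at 20 °C for 20 h. Cells lysed by French press at 18,000 psi. Enzyme purified on methotrexate-Sepharose in 20 mM potassium phosphate pH 7.0 with 0.1 mM EDTA, 10 mM DTT, 50 mM KCl and 20% glycerol. Activity read spectrophotometrically at 25 °C. Ki measured in microplate format, assuming competitive inhibition.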

The subject of series [12] is dihydrofolate reductase. The series can be described thus: Selectivity ratio of Ki for human dihydrofolate reductase to Ki for wild type Plasmodium falciparum TM4/8.2 dihydrofolate reductase. The settings on record: read-out: Ratio Ki. The format is toxicity.

SMILES strings stand for the structures. A value given as a limit tells only on which side of the number the result lay.

On to `CCc1nc(N)nc(N)c1-c1ccccc1`, for which the Ki in [1] (read-out: Ki) turned out to be 10.4 nM. In addition, the values for the IC50 in [2] and in series [3] were 720 nM and over 50000 nM, respectively.
In the case of `Cl.Nc1nc(N)c(-c2cccc(Cl)c2)c(CCCCCOc2ccccc2)n1`, the figures for the IC50 in series [4], in series [2] and in series [3] were 7210 nM, 430 nM and 9170 nM, respectively. The inhibition constant Ki stood at 18.4 nM in [1] (read-out: Ki) and 3.2 nM in series [5].
Regarding `Cl.Nc1nc(N)c(-c2ccccc2)c(COc2cccc(OCCCC(=O)O)c2)n1`, the concentration for half-maximal inhibition (IC50) in series [4] was over 50000 nM; in [2], 5240 nM; in series [3], 31100 nM. Moreover, the Ki in series [1] (read-out: Ki) came to 556 nM.
For `CCOC(=O)CCCOc1ccccc1CCc1nc(N)nc(N)c1-c1cccc(Cl)c1` the same measures were 8130 nM, 710 nM, 5240 nM and 23.4 nM.
With `Cl.Nc1nc(N)c(-c2cccc(Cl)c2)c(CCCCOc2cccc(OCC(=O)O)c2)n1`, the IC50 in series [4] was over 50000 nM; in [2], 43 nM; in series [3], 1420 nM. Moreover, the Ki in series [1] (read-out: Ki) came out at 13.4 nM; in [5], 0.72 nM.
Consider `Cl.Nc1nc(N)c(-c2ccccc2)c(CCCOc2cccc(OCC(=O)O)c2)n1`, for which the concentration for half-maximal inhibition (IC50) in series [4] is over 10000 nM; in series [2], 71 nM; in series [3] it was 2710 nM. Moreover, the Ki in series [1] (read-out: Ki) amounted to 18.2 nM; in series [5], 0.5 nM.
On to `Cl.Nc1nc(N)c(-c2cccc(Cl)c2)c(CCc2ccccc2OCCCc2ccccc2)n1`, for which the figures for the 50% inhibitory concentration (IC50) in series [4], in [2] and in series [3] were 650 nM, 6250 nM and 5500 nM, respectively. In series [1], the inhibition constant Ki result is given as “Active”.
As to `Cl.Nc1nc(N)c(-c2ccccc2)c(COc2cccc(OCC(=O)O)c2)n1`, the IC50 in series [4] was over 100000 nM; in series [2], 52600 nM; in [3] it was over 100000 nM. Further, in [1] (read-out: Ki), the inhibitory constant (Ki) was 509 nM.
Take `Cl.Nc1nc(N)c(-c2cccc(Cl)c2)c(CCc2ccccc2OCc2ccccc2)n1`: the half-maximal inhibitory concentration (IC50) turned out to be 400 nM in series [4], 1940 nM in series [2] and 4810 nM in [3]. The inhibition constant Ki in series [1] (read-out: Ki) worked out at 14.4 nM; in series [5] it was 3.06 nM.
For `Cl.Nc1nc(N)c(-c2cccc(Cl)c2)c(CCCOc2cccc(OCCCC(=O)O)c2)n1` the same measures were over 10000 nM, 49 nM, 440 nM, 19.6 nM and 0.98 nM.
For `Cl.Nc1nc(N)c(-c2cccc(Cl)c2)c(CCCCOc2cccc(OCCCC(=O)O)c2)n1` the same measures were over 100000 nM, 51 nM, 3000 nM, 21.7 nM and 0.93 nM.
With `Cl.Nc1nc(N)c(-c2ccccc2)c(CCCCCOc2ccccc2)n1`, the selectivity ratio was found to be 9.11 in series [6], 1 in [7], 20.8 in [10] and 110 in [12]. The IC50 was determined as 7910 nM in series [4], 380 nM in series [2] and 7890 nM in series [3]. For the same compound, the “Ratio IC50” value worked out at 4.75 in series [8] and 0.08 in [9]. In addition, the inhibition constant Ki in [1] (read-out: Ki) came out at 32.9 nM; in series [11], 0.3 nM; in series [5] it was 3.61 nM.
Consider `Cl.Nc1nc(N)c(-c2cccc(Cl)c2)c(COc2cccc(OCCCC(=O)O)c2)n1`, for which the IC50 was over 100000 nM in [4], 1800 nM in series [2] and 6200 nM in [3]. Also, the inhibition constant (Ki) in series [1] (read-out: Ki) is 74.2 nM.
As to `Cl.Nc1nc(N)c(-c2ccccc2)c(CCc2ccccc2OCc2ccccc2)n1`, the values for the concentration for half-maximal inhibition (IC50) in [4], in [2] and in series [3] were 1870 nM, 650 nM and 4370 nM, respectively. For the same compound, the Ki in series [1] (read-out: Ki) was 22.1 nM.
Consider `Cl.Nc1nc(N)c(-c2ccccc2)c(CCCCOc2ccccc2)n1`, for which the IC50 in [4] was determined as 15400 nM; in [2], 360 nM; in series [3], 11200 nM. Besides, the Ki turned out to be 48.7 nM in [1] (read-out: Ki) and 1.73 nM in series [5].
As to `CCOC(=O)CCCOc1ccccc1CCc1nc(N)nc(N)c1-c1ccccc1.Cl`, the IC50 in series [4] was over 10000 nM; in [2], 1250 nM; in series [3] it was over 10000 nM. In series [1] (read-out: Ki), the Ki worked out at 32.4 nM.
As to `Cl.Nc1nc(N)c(-c2ccccc2)c(CCCCOc2cccc(OCCCC(=O)O)c2)n1`, the IC50 is over 100000 nM in series [4], 71 nM in series [2] and 3910 nM in [3]. For the same compound, the Ki in [1] (read-out: Ki) is 34.8 nM; in series [5] it was 1.24 nM.
For `Cl.Nc1nc(N)c(-c2ccccc2)c(CCCOc2ccccc2)n1` the same measures were 1390 nM, 130 nM, 15100 nM, 12.5 nM and 1.37 nM.
`Cl.Nc1nc(N)c(-c2ccccc2)c(CCc2ccccc2OCCCc2ccccc2)n1`: the 50% inhibitory concentration (IC50) in [4] came to 4960 nM; in [2], 6730 nM; in series [3], 6150 nM. The inhibitory constant (Ki) in series [1] (read-out: Ki) stood at 27.3 nM.
On to `Cl.Nc1nc(N)c(-c2cccc(Cl)c2)c(CCCCOc2ccccc2)n1`, for which the IC50 in [4] was 5150 nM; in series [2], 340 nM; in [3] it was 6940 nM. Besides, the Ki is 12.8 nM in series [1] (read-out: Ki) and 1.49 nM in series [5].
With `Cl.Nc1nc(N)c(-c2cccc(Cl)c2)c(CCCOc2ccccc2)n1`, the selectivity ratio in [6] was 7.52; in series [7], 0.14; in series [10] it was 2.76; in series [12], 36.3. Besides, the IC50 in series [4] came out at 470 nM; in [2], 170 nM; in series [3] it was 3420 nM. Also, the entries for the “Ratio IC50” value in [8] and in [9] were 2.13 and 0.03, respectively. The inhibitory constant (Ki) in series [1] (read-out: Ki) turned out to be 8.72 nM; in [11] it was 0.24 nM; in series [5] it was 1.16 nM.
`Cl.Nc1nc(N)c(-c2cccc(Cl)c2)c(COc2cccc(OCC(=O)O)c2)n1`: the values for the concentration for half-maximal inhibition (IC50) in series [4], in [2] and in [3] were over 10000 nM, 6010 nM and 11400 nM, respectively. For the same compound, the inhibition constant (Ki) in [1] (read-out: Ki) turned out to be 52.4 nM.
`Cl.Nc1nc(N)c(-c2ccccc2)c(CCCOc2cccc(OCCCC(=O)O)c2)n1`: the IC50 was over 25000 nM in series [4], 52 nM in [2] and 540 nM in series [3]. Also, the Ki was 29.1 nM in series [1] (read-out: Ki) and 1.26 nM in series [5].
With `Cl.Nc1nc(N)c(-c2ccccc2)c(CCCCOc2cccc(OCC(=O)O)c2)n1`, the selectivity ratio in [6] is 44.2; in series [10], over 17.2; in [12], 91.9. The concentration for half-maximal inhibition (IC50) in series [4] was over 1000 nM; in series [2] it was 58 nM; in [3], over 1000 nM. The “Ratio IC50” value in series [8] is 0.73; in series [9] it was 0.01. In addition, the inhibition constant (Ki) in series [1] (read-out: Ki) was determined as 46 nM; in series [11], 0.5 nM; in series [5], 1.04 nM.
For the compound `Cl.Nc1nc(N)c(-c2cccc(Cl)c2)c(CCCOc2cccc(OCC(=O)O)c2)n1`, the IC50 in series [4] was over 50000 nM; in series [2] it was 48 nM; in series [3], 430 nM. The Ki in [1] (read-out: Ki) was found to be 13.6 nM; in [5], 0.41 nM.
Take `CCc1nc(N)nc(N)c1-c1ccc(Cl)cc1` [PYRIMETHAMINE]: the values for the Ki in [11] and in series [5] were 0.6 nM and 385 nM, respectively. In addition, the IC50 in series [3] is over 100000 nM.

As usually defined, the Ki is a measure of affinity in units of concentration, obtained from inhibition or displacement. In general, IC50 refers to the midpoint of a concentration-inhibition curve.
